The subject of series [1] is Rattus norvegicus. Briefly: Increase in allograft survival in stringent Dark Agouti to Lewis rat heterotopic vascular heart allotransplantation model assessed as allograft mean survival time at 30 mg/kg, po bid coadministered with 10 mg/kg, bid sotrastaurin (reference value: 6 days). Format: functional. In short, it runs like this: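 This was a DA-to-Lewis heart allograft model with co-treatment from 3 days before transplantation. The prodrug was given po b.i.d. in PEG200/water at pH 5, plus the PKC inhibitor po b.i.d. in D-glucose/PEG400/water/HCl. Lymphocytes were counted weekly before dosing, and blood levels of both drugs were determined. Survival was followed up to 50 days, as median days, with H&E and trichrome histology.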

In series [2] the test system is Rattus norvegicus. The experiment in a line: Reduction in peripheral blood lymphocytes in Lewis rat assessed as remaining circulating lymphocytes level at 30 mg/kg, po administered as single dose measured 14 hrs post dose by automated hematology analyzer. It is filed as functional. In short, it runs like this: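 Male Lewis rats receive a single oral dose of compound or vehicle, freshly made in 30% PEG200/buffer. Blood (<200 μL) is drawn by sublingual puncture under isoflurane 5% v/v at baseline and later time points. Lymphocytes are counted on an automated hematology analyzer, and each animal's change is expressed as percent of its own pre-treatment baseline.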

In series [3] the test system is Rattus norvegicus. Briefly: Induction of capillary leakage in Lewis rat Evans blue dye lung leakage model assessed as thorax fluid level at 30 mg/kg, po bid measured after 96 hrs relative to untreated control. It is filed as organism-based. On the set-up: dose 30 mg/kg, route oral. Particulars: in vivo. In short, it runs like this: (§1)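 Male Lewis rats were gavaged twice daily with vehicle or 30 mg/kg in 30% PEG200/buffer. Evans blue dye (20 mg/2 mL NaCl/kg iv) was given under anesthesia at 5, 23 or 95 h. One hour later the rats were bled, lungs were perfused with saline, dried at 60 °C for 24 h, weighed, and dye was extracted in formamide (24 h, 37 °C). Thoracic fluid volume was also recorded.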

Series [4] relates to Rattus norvegicus. The experiment in a line: Induction of capillary leakage in Lewis rat Evans blue dye lung leakage model assessed as thorax fluid level at 30 mg/kg, po bid measured after 24 hrs relative to untreated control. Format: organism-based. On the set-up: dose 30 mg/kg, route oral. As to conditions: in vivo. In short, it runs like this: as §1
In series [5] the test system is Rattus norvegicus. The experiment in a line: Induction of capillary leakage in Lewis rat Evans blue dye lung leakage model assessed as thorax fluid level at 30 mg/kg, po bid measured after 6 hrs relative to untreated control. It is filed as organism-based. On the set-up: dose 30 mg/kg, route oral. Particulars: in vivo. In short, it runs like this:
as §1

Series [6] can be described thus: Stability in pH 7.4 buffer assessed as compound hydrolysis measured after 2 hrs by UPLC. It is filed as physicochemical. Particulars: read-out: Drug degradation. In short, it runs like this: (§2)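 The ester was incubated in buffer at pH 7.4 or pH 10. Remaining ester and the hydrolysed carboxylic acid were followed over time by UPLC, at time points out to 82 h.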
Series [7] has as its system Rattus norvegicus. Briefly: Reduction in peripheral blood lymphocytes in stringent Dark Agouti to Lewis rat heterotopic vascular heart allotransplantation model at 30 mg/kg, po bid coadministered with 10 mg/kg, bid sotrastaurin measured post 50 days post transplant relative to untreated control. It is filed as functional. On the set-up: scale not given: the % may be the effect or the level left. An outline of the steps:
(§3)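 DA donor hearts were grafted into Lewis recipients. Treatment started 3 days before transplantation: prodrug 30 mg/kg po b.i.d. (PEG200/water, pH 5) alone or with sotrastaurin 10 mg/kg po b.i.d. or everolimus 0.3 mg/kg po q.d. Grafts were followed to rejection or up to 50 days. Allografts were formalin-fixed, cut at 3 μm, stained with H&E and trichrome, and scored for rejection. Lymphocytes were counted weekly before dosing, and body weight was monitored.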

In series [8] the test system is Rattus norvegicus. Briefly: Increase in allograft survival in stringent Dark Agouti to Lewis rat heterotopic vascular heart allotransplantation model assessed as allograft mean survival time at 30 mg/kg, po bid coadministered with 0.3 mg/kg, qd everolimus (reference value: 6 days). Format: functional.
Series [9] has as its system Rattus norvegicus. Briefly: Toxicity in stringent Dark Agouti to Lewis rat heterotopic vascular heart allotransplantation model assessed as incidence of histopathological changes at 30 mg/kg, po bid coadministered with 10 mg/kg, bid sotrastaurin by hematoxylin and eosin staining. It is filed as organism-based. Particulars: in vivo. An outline of the steps:
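DA hearts grafted into rat recipients. Test agent 30 mg/kg po b.i.d. (in PEG200/water, pH 5 with 0.1 M HCl) plus the PKC inhibitor 10 mg/kg po b.i.d. (in D-glucose/PEG400/water/0.1 M HCl), started 3 days before transplantation. The study ended at rejection or a set end point. Grafts were formalin-fixed and paraffin-embedded, and 3 μm sections were stained with H&E and trichrome. Acute cellular rejection (0–3R), vasculopathy and fibrosis were scored; lungs were also examined.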

Series [10] relates to Rattus norvegicus. The experiment in a line: Induction of capillary leakage in Lewis rat Evans blue dye lung leakage model at 30 mg/kg, po bid measured 24 hrs after 6 hrs relative to untreated control. On the set-up: dose 30 mg/kg, route oral. As to conditions: in vivo. It is filed as organism-based. An outline of the steps:
as §1

Series [11] relates to Rattus norvegicus. The experiment in a line: Toxicity in stringent Dark Agouti to Lewis rat heterotopic vascular heart allotransplantation model assessed as incidence of histopathological changes at 30 mg/kg, po bid coadministered with 0.3 mg/kg, qd everolimus by hematoxylin and eosin staining. Format: organism-based. As to conditions: in vivo. In short, it runs like this: as §3

The next series concerns Blood. Briefly: Cmax in Lewis rat blood assessed as level of (S)-2-{[3'-(4-Chloro-2,5-dimethylphenylsulfonylamino)-3,5-dimethylbiphenyl-4-carbonyl]methylamino}-4-dimethylaminobutyric Acid Hydrochloride at 30 mg/kg, po administered as single dose measured 8 hrs post dose. Particulars: in vivo.
The test system of series [12] is Rattus norvegicus. The experiment in a line: Reduction in peripheral blood lymphocytes in stringent Dark Agouti to Lewis rat heterotopic vascular heart allotransplantation model at 30 mg/kg, po bid coadministered with 0.3 mg/kg, qd everolimus measured post 50 days post transplant relative to untreated control. On the set-up: scale not given: the % may be the effect or the level left. Format: functional. An outline of the steps: as §3

The test system of series [13] is Rattus norvegicus. The experiment in a line: Toxicity in stringent Dark Agouti to Lewis rat heterotopic vascular heart allotransplantation model assessed as change in body weight at 30 mg/kg, po bid coadministered with 10 mg/kg, bid sotrastaurin. Format: organism-based. Particulars: in vivo. An outline of the steps:
as §3

Series [14] concerns Rattus norvegicus. Briefly: Toxicity in stringent Dark Agouti to Lewis rat heterotopic vascular heart allotransplantation model assessed as change in body weight at 30 mg/kg, po bid coadministered with 0.3 mg/kg, qd everolimus. It is filed as organism-based. Particulars: in vivo. An outline of the steps: as §3
The nature of series [15]: Drug level in Lewis rat blood at 30 mg/kg, po administered as single dose measured 24 hrs post dose. Particulars: read-out: Drug uptake.
For series [16], the system named is Rattus norvegicus. The experiment in a line: Reduction in peripheral blood lymphocytes in Lewis rat assessed as remaining circulating lymphocytes level at 30 mg/kg, po, qd for 5 days by automated hematology analyzer. Format: functional. In short, it runs like this: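 Male Lewis rats were dosed daily at 30 mg/kg po for 5 days. Blood lymphocytes were counted on an automated hematology analyzer once a day, before the next dose, and expressed relative to the pretreatment baseline.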

A short description of series [17]: Stability in pH 7.4 buffer assessed as compound hydrolysis measured after 49 hrs by UPLC. It is filed as physicochemical. Particulars: read-out: Drug degradation. In short, it runs like this:
as §2

The nature of series [18]: Stability in pH 10 buffer assessed as compound remaining measured after 2 hrs by UPLC. It is filed as physicochemical. As to conditions: read-out: Stability. In short, it runs like this: as §2
A short description of series [19]: Stability in pH 7.4 buffer assessed as compound hydrolysis measured after 18 hrs by UPLC. Format: physicochemical. As to conditions: read-out: Drug degradation. In short, it runs like this:
as §2

Series [20] deals with Rattus norvegicus. The experiment in a line: Increase in allograft survival in stringent Dark Agouti to Lewis rat heterotopic vascular heart allotransplantation model assessed as improvement in histological changes at 30 mg/kg, po bid coadministered with 0.3 mg/kg, qd everolimus by hematoxylin and eosin staining. It is filed as functional, organism-based. In short, it runs like this:
as §3

Series [21] is described as follows: Cmax in Lewis rat blood at 30 mg/kg, po administered as single dose measured 8 hrs post dose.
A short description of series [22]: Stability in pH 7.4 buffer assessed as compound hydrolysis measured after 82 hrs by UPLC. Format: physicochemical. As to conditions: pH 7.4, 82 h. In short, it runs like this: as §2
In series [23] the test system is Rattus norvegicus. Briefly: Toxicity in stringent Dark Agouti to Lewis rat heterotopic vascular heart allotransplantation model assessed as compound tolerance at 30 mg/kg, po bid coadministered with 10 mg/kg, bid sotrastaurin. Format: organism-based. Particulars: in vivo. An outline of the steps:
as §3

Molecules are shown by their SMILES. Activity calls are given as the source filed them. The calls are words filed in the database; no cut-off is given here.

By Cmax is commonly meant the highest concentration seen after dosing. Take `COC(=O)[C@H](CCN(C)C)N(C)C(=O)c1c(C)cc(-c2cccc(NS(=O)(=O)c3cc(C)c(Cl)cc3C)c2)cc1C`: the MST with Rattus norvegicus [1] and in the series with Rattus norvegicus [8] was greater than 50 days each time. The Activity in the series on Rattus norvegicus [2] is 21%; with Rattus norvegicus [3] it was “Non-toxic”; in the series with Rattus norvegicus [4], 2 mL; in the series on Rattus norvegicus [5], 1 mL; in the series on Rattus norvegicus [7] it was 12%; with Rattus norvegicus [9], “Non-toxic”. The Activity entry is listed as “Non-toxic” in the series on Rattus norvegicus [11]; 9% in the series with Rattus norvegicus [12]; “Non-toxic” with Rattus norvegicus [13]; “Non-toxic” with Rattus norvegicus [14]; 20% in the series on Rattus norvegicus [16]; “Non-toxic” in the series on Rattus norvegicus [23]. Besides, the degraded at 2 h in series [6] is 9%. In addition, the “fold change (FC)” value in the series on Rattus norvegicus [10] came to 2.4. Besides, the Cmax stood at 29 ng/mL with Blood and 364 ng/mL in [21]. For the same compound, the concentration at 24 h in series [15] was determined as 50 ng/mL. The degraded at 49 h in series [17] amounted to 85%. The remaining at 2 h in series [18] was 52%. Also, the degraded at 18 h in series [19] amounted to 48%. The outcome in the series with Rattus norvegicus [20] was Active. Besides, the Stability entry in series [22] is recorded as “Unstable”.

(Values after ChEMBL document CHEMBL2176995, “An oral sphingosine 1-phosphate receptor 1 (S1P(1)) antagonist prodrug with efficacy in vivo: discovery, synthesis, and evaluation” (J Med Chem, 2012).)
